Data from ChEMBL document CHEMBL1909504, “New series of isoniazid hydrazones linked with electron-withdrawing substituents” (Eur J Med Chem, 2011).
pIC50: −log10 of the molar value. Converted amounts (≈) assume the structure as drawn.

What was measured:
[1] = test system: Mycobacterium tuberculosis; experiment: Antimycobacterial activity against Mycobacterium tuberculosis CNTC My 331/88 ATCC 27294 after 14 days; format: functional; details: CNTC My 331/88 ATCC 27294, 336 h
How it was run: (§1)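 Sula semi-synthetic medium at 37 °C. Compounds were dissolved in DMSO (max. 5% DMSO in water) and added to the medium at 1000, 500, 250, 125, 62, 31, 16, 8, 4, 2 and 1 μmol L⁻¹. MIC was read after 7, 14 and 21 days of incubation at 37 °C. Strains came from the Czech National Collection of Type Cultures.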

[2] = test system: Mycobacterium tuberculosis; experiment: Antimycobacterial activity against Mycobacterium tuberculosis CNTC My 331/88 ATCC 27294 after 21 days; format: functional; details: CNTC My 331/88 ATCC 27294, 504 h; how it was run: as §1
[3] = test system: Mycobacterium avium; experiment: Antimycobacterial activity against Mycobacterium avium CNTC My 330/88 after 14 days; format: functional; details: CNTC My 330/88, 336 h; how it was run: as §1
[4] = test system: Mycobacterium avium; experiment: Antimycobacterial activity against Mycobacterium avium CNTC My 330/88 after 21 days; format: functional; details: CNTC My 330/88, 504 h; how it was run: as §1
[5] = test system: Mycobacterium kansasii; experiment: Antimycobacterial activity against Mycobacterium kansasii CNTC My 335/80 after 7 days; format: functional; details: 168 h
How it was run: (§2)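 MIC in Sula semi-synthetic medium at 37 °C. M. kansasii 6509/96 is a clinical isolate; M. kansasii CNTC My 235/80 comes from the Czech national collection. Compounds were dissolved in DMSO (max. 5% DMSO in water) and tested at 1000, 500, 250, 125, 62, 31, 16, 8, 4, 2 and 1 μmol L⁻¹. MIC was read after 7, 14 and 21 days.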

[6] = test system: Mycobacterium kansasii; experiment: Antimycobacterial activity against Mycobacterium kansasii CNTC My 335/80 after 14 days; format: functional; details: 336 h; how it was run: as §2
[7] = test system: Mycobacterium kansasii; experiment: Antimycobacterial activity against Mycobacterium kansasii CNTC My 335/80 after 21 days; format: functional; details: 504 h; how it was run: as §2
[8] = test system: Mycobacterium kansasii; experiment: Antimycobacterial activity against Mycobacterium kansasii 6509/96 isolate after 7 days; format: functional; details: 6509/96, 168 h; how it was run: as §2
[9] = test system: Mycobacterium kansasii; experiment: Antimycobacterial activity against Mycobacterium kansasii 6509/96 isolate after 14 days; format: functional; details: 6509/96, 336 h; how it was run: as §2
[10] = test system: Mycobacterium kansasii; experiment: Antimycobacterial activity against Mycobacterium kansasii 6509/96 isolate after 21 days; format: functional; details: 6509/96, 504 h; how it was run: as §2
[11] = test system: HepG2; experiment: Cytotoxicity against human HepG2 cells by MTT assay; format: cell-based
How it was run: (§3)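 MTT viability assay in RPMI-1640 without phenol red with 10% FCS and 2 mM L-glutamine, at 37 °C and 5% CO₂. HepG2 seeded at 5×10³ cells/well; fresh human PBMC at 2.0×10⁵ cells/well. After 24 h, cells were exposed overnight in serum-free medium, then given MTT (2 mg mL⁻¹) for 4 h. Formazan dissolved in DMSO, OD540 minus OD620, compared with untreated controls. IC50 taken from dose-response curves; two independent experiments, 4–8 parallels.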

[12] = test system: PBMC; experiment: Cytotoxicity against human PBMC by MTT assay; format: cell-based; how it was run: as §3
[13] = Selectivity index, ratio of IC50 for human HepG2 cells to MIC for Mycobacterium tuberculosis CNTC My 331/88 ATCC 27294; format: functional
How it was run: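 HepG2 human hepatoma cells in RPMI-1640 without phenol red with 10% FCS, 2 mM L-glutamine and gentamycin, at 37 °C and 5% CO₂. Seeded at 5×10³ cells/well and grown 24 h, then treated overnight in serum-free medium. Read-out was MTT (4 h), formazan dissolved in DMSO, OD540 minus OD620. IC50 was taken from dose-response curves, two experiments with 4–8 parallels. MIC was measured in Sula medium.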

Compound	MIC [1] [µM]	MIC [2] [µM]	MIC [3] [µM]	MIC [4] [µM]	MIC [5] [µM]	MIC [6] [µM]	MIC [7] [µM]	MIC [8] [µM]	MIC [9] [µM]	MIC [10] [µM]	pIC50 [11]	pIC50 [12]	Ratio [13]
COc1ccc(N/C=N/NC(=O)c2ccncc2)cc1	2 (≈ 0.541 µg/mL)	4 (≈ 1.08 µg/mL)	500 (≈ 135 µg/mL)	500 (≈ 135 µg/mL)	250 (≈ 67.6 µg/mL)	500 (≈ 135 µg/mL)	1000 (≈ 270 µg/mL)	16 (≈ 4.32 µg/mL)	16 (≈ 4.32 µg/mL)	32 (≈ 8.65 µg/mL)			
O=C(N/N=C/Nc1cc(Cl)ccc1O)c1ccncc1	2 (≈ 0.581 µg/mL)	2 (≈ 0.581 µg/mL)	500 (≈ 145 µg/mL)	500 (≈ 145 µg/mL)	125 (≈ 36.3 µg/mL)	250 (≈ 72.7 µg/mL)	250 (≈ 72.7 µg/mL)	8 (≈ 2.33 µg/mL)	16 (≈ 4.65 µg/mL)	32 (≈ 9.3 µg/mL)	4.66	4.12	10.9
O=C(N/N=C/Nc1ccc(Cl)cc1O)c1ccncc1	2 (≈ 0.581 µg/mL)	4 (≈ 1.16 µg/mL)	250 (≈ 72.7 µg/mL)	500 (≈ 145 µg/mL)	250 (≈ 72.7 µg/mL)	500 (≈ 145 µg/mL)	500 (≈ 145 µg/mL)	16 (≈ 4.65 µg/mL)	16 (≈ 4.65 µg/mL)	32 (≈ 9.3 µg/mL)			
O=C(N/N=C/Nc1cccc(Br)c1)c1ccncc1	1 (≈ 0.319 µg/mL)	1 (≈ 0.319 µg/mL)	250 (≈ 79.8 µg/mL)	500 (≈ 160 µg/mL)	250 (≈ 79.8 µg/mL)	1000 (≈ 319 µg/mL)	1000 (≈ 319 µg/mL)	8 (≈ 2.55 µg/mL)	8 (≈ 2.55 µg/mL)	16 (≈ 5.11 µg/mL)			
O=C(N/N=C/Nc1ccc(C(F)(F)F)cc1)c1ccncc1	2 (≈ 0.617 µg/mL)	2 (≈ 0.617 µg/mL)	500 (≈ 154 µg/mL)	1000 (≈ 308 µg/mL)	250 (≈ 77.1 µg/mL)	500 (≈ 154 µg/mL)	1000 (≈ 308 µg/mL)	32 (≈ 9.86 µg/mL)	32 (≈ 9.86 µg/mL)	32 (≈ 9.86 µg/mL)			
O=C(N/N=C/Nc1ccc(F)c(Cl)c1)c1ccncc1	1 (≈ 0.293 µg/mL)	2 (≈ 0.585 µg/mL)	250 (≈ 73.2 µg/mL)	500 (≈ 146 µg/mL)	250 (≈ 73.2 µg/mL)	1000 (≈ 293 µg/mL)	> 1000	16 (≈ 4.68 µg/mL)	16 (≈ 4.68 µg/mL)	32 (≈ 9.37 µg/mL)			
O=C(N/N=C/Nc1ccc(O)cc1)c1ccncc1	4 (≈ 1.03 µg/mL)	8 (≈ 2.05 µg/mL)	500 (≈ 128 µg/mL)	500 (≈ 128 µg/mL)	250 (≈ 64.1 µg/mL)	500 (≈ 128 µg/mL)	500 (≈ 128 µg/mL)	32 (≈ 8.2 µg/mL)	62.5 (≈ 16 µg/mL)	62.5 (≈ 16 µg/mL)			
O=C(N/N=C/Nc1cccc(O)c1)c1ccncc1	2 (≈ 0.513 µg/mL)	2 (≈ 0.513 µg/mL)	500 (≈ 128 µg/mL)	500 (≈ 128 µg/mL)	250 (≈ 64.1 µg/mL)	1000 (≈ 256 µg/mL)	1000 (≈ 256 µg/mL)	16 (≈ 4.1 µg/mL)	32 (≈ 8.2 µg/mL)	32 (≈ 8.2 µg/mL)			
COc1cccc(N/C=N/NC(=O)c2ccncc2)c1	2 (≈ 0.541 µg/mL)	2 (≈ 0.541 µg/mL)	500 (≈ 135 µg/mL)	500 (≈ 135 µg/mL)	250 (≈ 67.6 µg/mL)	500 (≈ 135 µg/mL)	1000 (≈ 270 µg/mL)	16 (≈ 4.32 µg/mL)	16 (≈ 4.32 µg/mL)	16 (≈ 4.32 µg/mL)			
O=C(N/N=C/Nc1cccc(Cl)c1)c1ccncc1	1 (≈ 0.275 µg/mL)	1 (≈ 0.275 µg/mL)	500 (≈ 137 µg/mL)	1000 (≈ 275 µg/mL)	125 (≈ 34.3 µg/mL)	500 (≈ 137 µg/mL)	500 (≈ 137 µg/mL)	16 (≈ 4.4 µg/mL)	16 (≈ 4.4 µg/mL)	16 (≈ 4.4 µg/mL)			
